Measured values from ChEMBL document CHEMBL1137344, “Flavonoid dimers as bivalent modulators for P-glycoprotein-based multidrug resistance: synthetic apigenin homodimers linked with defined-length poly(ethylene glycol) spacers increase drug retention and enhance chemosensitivity in resistant cancer cells” (J Med Chem, 2006).
Activity calls are given as the source filed them. The rule behind the calls is not given here.

How the values were obtained:
[1] = system: MDA-MB-435; assay: Cytotoxicity against MDA435/LCC6 cells at 5 uM; type: functional, cell-based; conditions: Homo sapiens
[2] = system: P388/ADR; assay: Reversal of DOX resistance in P388 ADR cells by MTS assay at 5 uM; type: functional, cell-based; conditions: Mus musculus
How it was run: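 P388/ADR cells: 3-day MTS assay of DOX dose-response with modulator at 5 µM, or 10 µM for monomers. Verapamil 5 µM and 0.05% DMSO as controls. IC50 from curves, triplicate points, mean ± SD of three independent experiments.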

[3] = system: MDA-MB-435; assay: Reversal of vinblastine resistance in multidrug resistant MDA435/LCC6 cells by MTS assay at 10 uM; type: functional, cell-based; conditions: Homo sapiens
How it was run: (§1)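 MDA435/LCC6 MDR cells in DMEM with 10% FBS, 2000 cells/well, allowed to attach for 24 h. Anticancer drug was added in serial concentrations with or without modulator (dimers 5 µM, monomers 10 µM; 0.05% DMSO solvent control), then grown for 4 days at 37 °C, 5% CO2. MTS/PMS was added for 2 h and A490 read. Survival was taken relative to DMSO controls; IC60 for DOX, IC50 for the others; triplicate.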

[4] = system: MDA-MB-435; assay: Reversal of DOX resistance in multidrug resistant MDA435/LCC6 cells by MTS assay at 10 uM; type: functional, cell-based; conditions: Homo sapiens; how it was run: as §1
[5] = system: MDA-MB-435; assay: Cytotoxicity against MDA435/LCC6 cells at 10 uM; type: functional, cell-based; conditions: Homo sapiens
[6] = system: P388; assay: Relative fold, IC50 in absence to presence of 1,13-bis[4'-((5,7-dihydroxy)-4H-chromen-4-on-2-yl)phenyl]-1,4,7,10,13-pentaoxatridecane in multidrug resistant P388 cells; type: functional, Mus musculus
How it was run: (§2)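 P388/ADR cells seeded 5000/well in RPMI 1640 with 10% FBS, given drug concentration series with or without 5 µM modulator for 3 days. MTS/PMS added for 2 h at 37 °C, absorbance at 490 nm. IC50 from dose-response curves versus 0.05% DMSO controls. RF = IC50 without modulator / IC50 with modulator.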

[7] = system: P388/ADR; assay: Antiproliferative activity against adriamycin resistant P388 cells by ELISA; type: functional, cell-based; conditions: Mus musculus
How it was run: (§3)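 MTS/PMS proliferation assay: cells seeded 5000/well in RPMI 1640 with 10% FBS and penicillin/streptomycin at 37 °C, 5% CO2. Drug series added and cells grown 3 days. MTS/PMS added for 2 h at 37 °C, absorbance read at 490 nm. Survival relative to DMSO (0.05%) controls; IC50 from dose-response curves, at least triplicate.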

[8] = system: MDA-MB-435; assay: Antiproliferative activity against multidrug resistant MDA435/LCC6 cells by ELISA; type: functional, cell-based; conditions: Homo sapiens
How it was run: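 MTS/PMS proliferation assay: cells seeded 2000/well, drugs added after 24 h attachment, growth 4 days in DMEM with 10% FBS at 37 °C, 5% CO2. MTS/PMS added for 2 h, absorbance read at 490 nm. Survival is taken relative to DMSO (0.05%) controls. IC50 is read from dose-response curves, at least triplicate, repeated twice.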

[9] = system: MDA-MB-435; assay: Relative fold, IC50 in absence to presence of 1,13-bis[4'-((5,7-dihydroxy)-4H-chromen-4-on-2-yl)phenyl]-1,4,7,10,13-pentaoxatridecane in multidrug resistant MDA435/LCC6 cells; type: functional, Homo sapiens
How it was run: (§4)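 Resistant breast cells seeded 2000/well, allowed 24 h attachment, then exposed to anticancer-drug concentration series with or without 5 µM modulator for 4 days. MTS/PMS read at 490 nm after 2 h. IC50 from dose-response curves relative to 0.05% DMSO controls. RF = IC50 without modulator divided by IC50 with modulator.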

[10] = system: MDA-MB-435; assay: Antiproliferative activity against multidrug resistant MDA435/LCC6 cells in presence of 5 uM 1,13-bis[4'-((5,7-dihydroxy)-4H-chromen-4-on-2-yl)phenyl]-1,4,7,10,13-pentaoxatridecane by ELISA; type: functional, cell-based; conditions: Homo sapiens; how it was run: as §4
[11] = system: MDA-MB-435; assay: Antiproliferative activity against MDA435/LCC6 cells by ELISA; type: functional, cell-based; conditions: Homo sapiens
[12] = system: P388; assay: Antiproliferative activity against P388 cells by ELISA; type: functional, cell-based; conditions: Mus musculus; how it was run: as §3
[13] = system: P388/ADR; assay: Antiproliferative activity against adriamycin resistant P388 cells in presence of 5 uM 1,13-bis[4'-((5,7-dihydroxy)-4H-chromen-4-on-2-yl)phenyl]-1,4,7,10,13-pentaoxatridecane by ELISA; type: functional, cell-based; conditions: Mus musculus; how it was run: as §2
[14] = system: MDA-MB-435; assay: Antiproliferative activity against multidrug resistant MDA435/LCC6 cells in presence of 5 uM verapamil by ELISA; type: functional, cell-based; conditions: Homo sapiens; how it was run: as §4
[15] = system: MDA-MB-435; assay: Relative fold, IC50 in absence to presence of verapamil in multidrug resistant MDA435/LCC6 cells; type: functional, Homo sapiens; how it was run: as §4
[16] = system: MDA-MB-435; assay: Reversal of vinblastine resistance in multidrug resistant MDA435/LCC6 cells by MTS assay; type: functional, cell-based; conditions: Homo sapiens
How it was run: (§5)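 Resistant MDA435/LCC6 cells, 4-day MTS assay of paclitaxel or vinblastine dose-response with dimers at 5 µM or monomers at 10 µM. Verapamil 5 µM as positive control, DMSO 0.05% as solvent control. IC50 from curves, triplicate, some repeated three times and averaged.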

[17] = system: MDA-MB-435; assay: Effect on P-gp-mediated drug efflux in multidrug resistant MDA435/LCC6 cells assessed as relative fold in intracellular DOX accumulation at 10 uM; type: functional, Homo sapiens
How it was run: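 Resistant MDA435/LCC6 cells grown to confluence, preincubated 30 min at 37 °C in fresh DMEM with modulator (0–20 µM), then DOX added (final 20 µM) for 2 h at 37 °C. Cells trypsinized, washed in cold PBS, lysed in 0.3 N HCl/50% ethanol, sonicated, centrifuged. Supernatant fluorescence read at ex 470/em 585 nm. Mean ± SD of three independent experiments.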

[18] = system: MDA-MB-435; assay: Reversal potency of vinblastine resistance in multidrug resistant MDA435/LCC6 cells by MTS assay; type: functional; conditions: Homo sapiens, in the assay text read “doxorubicin” for “vinblastine”
[19] = system: MDA-MB-435; assay: Reversal of paclitaxel resistance in multidrug resistant MDA435/LCC6 cells by MTS assay; type: functional, cell-based; conditions: Homo sapiens; how it was run: as §5

| SMILES | Activity [1] | Activity [2] | Ratio IC50 [6] | IC50 [7] [nM] | IC50 [8] [nM] | Ratio IC50 [9] | IC50 [10] [nM] | IC50 [11] [nM] | IC50 [12] [nM] | IC50 [13] [nM] | further results |
| --- | --- | --- | --- | --- | --- | --- | --- | --- | --- | --- | --- |
| O=c1cc(-c2ccc(OCCOCCOCCOCCOCCOCCOCCOCCOc3ccc(-c4cc(=O)c5c(O)cc(O)cc5o4)cc3)cc2)oc2cc(O)cc(O)c12 | inactive | inactive | – | – | – | – | – | – | – | – | – |
| O=c1cc(-c2ccc(OCCOCCOCCO)cc2)oc2cc(O)cc(O)c12 | – | – | – | – | – | – | – | – | – | – | Activity [3]: inactive; Activity [4]: inactive; Activity [5]: inactive |
| O=c1cc(-c2ccc(OCCOc3ccc(-c4cc(=O)c5c(O)cc(O)cc5o4)cc3)cc2)oc2cc(O)cc(O)c12 | inactive | inactive | – | – | – | – | – | – | – | – | – |
| CC[C@]1(O)C[C@H]2CN(CCc3c([nH]c4ccccc34)[C@@](C(=O)OC)(c3cc4c(cc3OC)N(C=O)[C@H]3[C@@](O)(C(=O)OC)[C@H](OC(C)=O)[C@]5(CC)C=CCN6CC[C@]43[C@@H]65)C2)C1 [VINCRISTINE] | – | – | 66 | 299 | 26 | 41 | 0.63 | 0.29 | 2.2 | 4.5 | – |
| O=c1cc(-c2ccc(OCCOCCOCCOCCOCCOCCOc3ccc(-c4cc(=O)c5c(O)cc(O)cc5o4)cc3)cc2)oc2cc(O)cc(O)c12 | inactive | inactive | – | – | – | – | – | – | – | – | – |
| O=C1c2c(O)ccc(O)c2C(=O)c2c(NCCNCCO)ccc(NCCNCCO)c21 [MITOXANTRONE] | – | – | 2 | 395 | 1440 | 2.2 | 646 | 0.35 | 4.3 | 194 | – |
| COc1cccc2c1C(=O)c1c(O)c3c(c(O)c1C2=O)C[C@@](O)(C(=O)CO)C[C@@H]3O[C@H]1C[C@H](N)[C@H](O)[C@H](C)O1 [DOXORUBICIN] | – | – | 14 | 1740 | 4690 | 9 | 550 | 300 | 22 | 123 | IC50 [14]: 300 nM; Ratio IC50 [15]: 16 |
| O=c1cc(-c2ccc(OCCOCCOc3ccc(-c4cc(=O)c5c(O)cc(O)cc5o4)cc3)cc2)oc2cc(O)cc(O)c12 | inactive | – | – | – | – | – | – | – | – | – | IC50 [16]: 0.61 nM; Activity [17]: 4.5; IC60 [18]: 1300 nM; IC50 [19]: 19.9 nM |
| O=c1cc(-c2ccc(OCCOCCOCCOCCOCCOc3ccc(-c4cc(=O)c5c(O)cc(O)cc5o4)cc3)cc2)oc2cc(O)cc(O)c12 | inactive | inactive | – | – | – | – | – | – | – | – | – |
| O=c1cc(-c2ccc(OCCOCCOCCOCCO)cc2)oc2cc(O)cc(O)c12 | – | – | – | – | – | – | – | – | – | – | Activity [3]: inactive; Activity [4]: inactive; Activity [5]: inactive; EC50 [19]: > 10000 nM |
| O=c1cc(-c2ccc(OCCOCCOCCOCCOCCOCCOCCOCCOCCOc3ccc(-c4cc(=O)c5c(O)cc(O)cc5o4)cc3)cc2)oc2cc(O)cc(O)c12 | inactive | inactive | – | – | – | – | – | – | – | – | – |
| CC[C@]1(O)C[C@@H]2CN(CCc3c([nH]c4ccccc34)[C@@](C(=O)OC)(c3cc4c(cc3OC)N(C)[C@H]3[C@@](O)(C(=O)OC)[C@H](OC(C)=O)[C@]5(CC)C=CCN6CC[C@]43[C@@H]65)C2)C1 [VINBLASTINE] | – | – | 22 | 95 | 4.4 | 10 | 0.42 | 0.34 | 4.1 | 4.3 | IC50 [14]: 0.29 nM; Ratio IC50 [15]: 15 |
| COc1ccc(CCN(C)CCCC(C#N)(c2ccc(OC)c(OC)c2)C(C)C)cc1OC (stereo not drawn) [VERAPAMIL] | – | – | – | – | – | – | – | – | – | – | IC50 [16]: 0.25 nM; EC50 [19]: 700 nM; IC50 [19]: 5.2 nM |
| CC(=O)O[C@H]1C(=O)[C@@]2(C)[C@H]([C@H](OC(=O)c3ccccc3)[C@]3(O)C[C@H](OC(=O)[C@H](O)[C@@H](NC(=O)c4ccccc4)c4ccccc4)C(C)=C1C3(C)C)[C@]1(OC(C)=O)CO[C@@H]1C[C@@H]2O [PACLITAXEL] | – | – | 55 | 1640 | 105 | 22 | 4.8 | 2.9 | 22 | 30 | IC50 [14]: 5.2 nM; Ratio IC50 [15]: 20 |
| O=c1cc(-c2ccc(OCCOCCOCCOCCOCCOCCOCCOc3ccc(-c4cc(=O)c5c(O)cc(O)cc5o4)cc3)cc2)oc2cc(O)cc(O)c12 | inactive | inactive | – | – | – | – | – | – | – | – | – |
| O=c1cc(-c2ccc(OCCOCCOCCOc3ccc(-c4cc(=O)c5c(O)cc(O)cc5o4)cc3)cc2)oc2cc(O)cc(O)c12 | inactive | – | – | – | – | – | – | – | – | – | IC50 [16]: 0.87 nM; Activity [17]: 4; IC60 [18]: 1300 nM; IC50 [19]: 21.5 nM |
